Counter-ions that a name gives are not always drawn. Non-standard residues stand in square brackets, D forms with d. Residues, ends and D or L forms follow the SMILES beside them. *: point of attachment. dPhe(4-NHCONH2) = NC(=O)Nc1ccc(C[C@@H](N)C(=O)O)cc1; Dihydroorotyl(S) = O=C1C[C@@H](C(=O)*)NC(=O)N1; dPhe(4-Cl) = N[C@H](Cc1ccc(Cl)cc1)C(=O)O; Phe(4-NH2) = Nc1ccc(C[C@H](N)C(=O)O)cc1; d2Nal = N[C@H](Cc1ccc2ccccc2c1)C(=O)O; Lys(iPr) = CC(C)NCCCC[C@H](N)C(=O)O; d3Pal = N[C@H](Cc1cccnc1)C(=O)O
Tests used:
[1] = tested on: human ether-a-go-go-related gene (hERG) channel; details: preclinical investigations; ref Ferring Pharmaceuticals, unpublished data; cited from earlier work
[2] = tested on: human GnRH receptor; details: cited from earlier work
[3] = tested on: QT interval / cardiac repolarisation in healthy men; test: Thorough QT/QTc study, 12-lead ECG, QTcF; format: in vivo; details: for No. of subjects with ΔQTcF >30 ms / No. of subjects with ΔQTcF >60 ms / No. of subjects with ΔQTcF ≤30 ms / No. of subjects with QTcF >450 ms / No. of subjects with QTcF >480 ms / No. of subjects with QTcF >500 ms / No. of subjects with QTcF ≤450 ms: categorical analysis, degarelix n = 76, moxifloxacin n = 78; for No. of subjects with ΔQTcF >30 ms / No. of subjects with ΔQTcF >60 ms / No. of subjects with ΔQTcF ≤30 ms: change from baseline
[4] = tested on: healthy men; test: Safety assessments; format: in vivo
In short: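 Six-sequence crossover of iv test compound, iv placebo and oral moxifloxacin, with 7–10 day washouts. Adverse events, 12-lead ECG and vital signs were monitored throughout. Clinical chemistry, haematology and urinalysis were run by a central laboratory. Adverse event was defined as any untoward medical occurrence in a participant.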

[5] = Degarelix plasma concentration; format: in vivo, healthy men
In short: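 Single 60-min iv infusion of 2.8 mg in 5% glucose. Plasma sampled predose and at 30, 60, 90, 120, 150, 180 min, 6, 12 and 24 h after infusion start. Assay: validated solid-phase extraction with LC–MS/MS, quantification range 0.500–100 ng/mL (up to 500 ng/mL after dilution), precision and bias within 10%. Parameters from noncompartmental analysis; values below LLOQ or missing were excluded.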

[6] = cited from earlier work

Row | SMILES | No. of subjects with ΔQTcF >30 ms [3] | No. of subjects with ΔQTcF >60 ms [3] | No. of subjects with ΔQTcF ≤30 ms [3] | No. of subjects with QTcF >450 ms [3] | No. of subjects with QTcF >480 ms [3] | No. of subjects with QTcF >500 ms [3] | No. of subjects with QTcF ≤450 ms [3] | Number of AEs reported ([4]; after each treatment) | also measured
1 | CC(=O)N[C@H](Cc1ccc2ccccc2c1)C(=O)N[C@H](Cc1ccc(Cl)cc1)C(=O)N[C@H](Cc1cccnc1)C(=O)N[C@@H](CO)C(=O)N[C@@H](Cc1ccc(NC(=O)[C@@H]2CC(=O)NC(=O)N2)cc1)C(=O)N[C@H](Cc1ccc(NC(N)=O)cc1)C(=O)N[C@@H](CC(C)C)C(=O)N[C@@H](CCCCNC(C)C)C(=O)N1CCC[C@H]1C(=O)N[C@H](C)C(N)=O [degarelix] (Ac-[d2Nal][dPhe(4-Cl)][d3Pal]S[Phe(4-NH2)](Dihydroorotyl(S))[dPhe(4-NHCONH2)]L[Lys(iPr)]P[dA]-NH2) | 3 (4%) n (%) | 0 n (%) | 73 (96%) n (%) | 0 n (%) | 0 n (%) | 0 n (%) | 76 (100%) n (%) | 27 | Effect on hERG channel [1]: no effect; Affinity and selectivity towards the human GnRH receptor [2]: high affinity and selectivity; One-sided 95% upper confidence boundaries for ΔΔQTcF at any of the nine timepoints ([3]; degarelix 2.8 mg iv over 60 min, 24-h period after start of infusion): ≤ 10 ms; Mean maximum baseline-corrected difference versus placebo in QTcF ([3]; degarelix 2.8 mg iv over 60 min, time-matched): < 4 ms; Slope of concentration-response effect on QTcF compared with placebo ([3]; repeated measures ANCOVA, 677 observations from 79 subjects): slightly negative slope; Intensity of AEs ([4]; after degarelix treatment): mild intensity; Mean changes in placebo-corrected HR, PR and QRS durations ([4]; degarelix 2.8 mg iv): did not show any clinically relevant results; Degarelix concentration at 24 h relative to Cmax ([5]; 24 h after start of degarelix 2.8 mg iv administration): < 10%; Cmax ([5]; male, human, plasma, iv, 2.8 mg): 0.222 µg/mL; Median maximal degarelix plasma concentration ([5]; single dose 2.8 mg infused iv over 60 min at constant rate): approximately 220 ng/mL; Median peak concentration ([6]; single subcutaneous administration of 240 mg, prostate cancer): 66 ng/mL; Half-life ([6]; subcutaneous administration, slow-release phase from in situ depot): several weeks
2 | COc1c(N2C[C@@H]3CCCN[C@@H]3C2)c(F)cc2c(=O)c(C(=O)O)cn(C3CC3)c12 [moxifloxacin, moxifloxacin hydrochloride] | 15 (19%) n (%) | 0 n (%) | 63 (81%) n (%) | 2 (3%) n (%) | 0 n (%) | 0 n (%) | 76 (97%) n (%) | 29 | QTc prolongation produced by positive control ([3]; moxifloxacin 400 mg oral): ≥ 5 ms; Lower bound of 98.3% CI for ΔΔQTcF (moxifloxacin vs placebo) ([3]; moxifloxacin 400 mg single oral dose, at 2.5, 3 and 6 h, assay sensitivity): exceeded 5 ms; Subjects reporting AEs ([4]; 80 subjects randomised, after each treatment): 22 (28%) n (%)

Reference: paper PMC5569649 (Clinical Drug Investigation, 2017)
